# Assay results of several laboratories.
# Each line is one published result; the experiments were not run side by side. pEC50, pIC50, pKd, pKi: −log10 of the molar value.
# PIK3CG: Phosphatidylinositol 4,5-bisphosphate 3-kinase catalytic subunit gamma isoform (PIK3CG, Homo sapiens, UniProt P48736)
# ADRA2B: Alpha-2B adrenergic receptor (ADRA2B, Homo sapiens, UniProt P18089)
SMILES,target,test,conditions,quantity,result
CC(C)C[C@H](NC(=O)[C@H](CC(C)C)NC(=O)[C@H](Cc1c[nH]c2ccccc12)NC(=O)[C@H](CCC(N)=O)NC(=O)[C@@H](NC(=O)[C@H](Cc1ccccc1)NC(=O)[C@H](CC(=O)O)NC(=O)[C@H](CCC(N)=O)NC(=O)[C@H](C)NC(=O)[C@H](C)NC(=O)[C@H](CCCNC(=N)N)NC(=O)[C@H](CCC(=O)O)NC(=O)[C@H](CC(=O)O)NC(=O)[C@H](CC(C)C)NC(=O)[C@H](Cc1ccc(O)cc1)NC(=O)[C@H](CCCCN)NC(=O)[C@H](CO)NC(=O)[C@H](Cc1ccc(O)cc1)NC(=O)[C@H](CC(=O)O)NC(=O)[C@H](CO)NC(=O)[C@@H](NC(=O)[C@H](Cc1ccccc1)NC(=O)[C@@H](NC(=O)CNC(=O)[C@H](CCC(N)=O)NC(=O)C(C)(C)NC(=O)[C@@H](N)Cc1c[nH]cn1)[C@@H](C)O)[C@@H](C)O)C(C)C)C(=O)N[C@@H](CC(=O)O)C(=O)NCC(=O)NCC(=O)N1CCC[C@H]1C(=O)N[C@@H](CO)C(=O)N[C@@H](CC(C)C)C(=O)N[C@@H](CCCNC(=N)N)C(=O)N[C@@H](Cc1c[nH]cn1)C(=O)N[C@@H](Cc1ccc(O)cc1)C(=O)N[C@@H](CC(C)C)C(=O)N[C@@H](CC(N)=O)C(=O)N[C@@H](CC(C)C)C(=O)N[C@H](C(=O)N[C@H](C(=O)N[C@@H](CCCNC(=N)N)C(=O)N[C@@H](CCC(N)=O)C(=O)N[C@@H](CCCNC(=N)N)C(=O)N[C@@H](Cc1ccc(O)cc1)C(N)=O)[C@@H](C)O)C(C)C,"Neuropeptide Y receptor type 2 (NPY2R, Homo sapiens, UniProt P49146)","reporter gene, agonist, luciferase",,pEC50,9.40
CCC(C(=O)N1C(=O)C(=Nc2ccc(Cl)cc2Br)c2ccccc21)c1ccccc1 (stereo not shown),PIK3CG,"enzyme activity, inhibitor, ADP detection",,pIC50,7.55
Cc1cc(Oc2ncccc2CN2CCN(C(c3ccccc3)c3ccccc3)CC2)ccc1-c1c(C)c(=O)[nH]c(=O)n1C,ADRA2B,"ligand displacement, radioligand",,pKi,6.76
Nc1ncnc2c1ncn2C1CCCC1,"Inositol-tetrakisphosphate 1-kinase (Homo sapiens, UniProt Q13572)","binding, ITC",pH 7.2,pKd,7.28
CN1CCc2nc(NC(=O)C3=NN(c4ccc(F)cc4)C(C(N)=O)C3)sc2C1 (stereo not shown),"DDB1- and CUL4-associated factor 7 (Homo sapiens, UniProt P61962)","binding, SPR",,pKd,< 4.15
Cn1ccc(-c2ccc(-c3cc(C(=O)O)cc4cc(-c5ccc(C(F)(F)F)cc5)ccc34)cc2)n1,"Sigma intracellular receptor 2 (TMEM97, Homo sapiens, UniProt Q5BJF2)","cell-free assay, radioligand",,pKi,5.72
CC(C)c1cccc(C(C)C)c1N=C1C(=O)N(Cc2ccc(Br)cc2)c2ccccc21,PIK3CG,"enzyme activity, inhibitor, ADP detection",,pIC50,8.39
Cc1cc(Oc2ncccc2CN2CCN(c3ccccc3C)CC2)ccc1-c1c(C)c(=O)[nH]c(=O)n1C,ADRA2B,"ligand displacement, radioligand",,pKi,7.55
NC(=O)C1CN(C(=O)CCl)c2ccccc2O1 (stereo not shown),"Creatine kinase U-type, mitochondrial (CKMT1A, Homo sapiens, UniProt P12532)","binding, MST",,pKd,4.89
COc1cc(N=C2C(=O)N(Cc3ccccc3)c3ccccc32)cc(OC)c1,PIK3CG,"enzyme activity, inhibitor, ADP detection",,pIC50,8.71
Cc1cc(Oc2ncccc2CN2CCN(c3ccc(Br)cc3)CC2)ccc1-c1c(C)c(=O)[nH]c(=O)n1C,ADRA2B,"ligand displacement, radioligand",,pKi,6.90
Cc1cccc(N=C2C(=O)N(Cc3ccccc3)c3ccccc32)c1,PIK3CG,"enzyme activity, inhibitor, ADP detection",,pIC50,9.35
Cc1cc(Oc2ncccc2CN2CCN(c3ccc(Cl)cc3)CC2)ccc1-c1c(C)c(=O)[nH]c(=O)n1C,ADRA2B,"ligand displacement, radioligand",,pKi,6.47
